# Screening data as filed in PubChem BioAssay.
# Kir21 inh: Kir2.1 (mouse) channel inhibition. P35561. HEK293-Kir2.1, FluxOR thallium flux fluorescence; stronger effect = lower value. B-score at 10 µM. 0.85% of 310,000 active;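 active means fluorescence ratio B-score at or below minus 3 SD of library scores, with starting-brightness B-score within 2 SD, cut at about -4.2 in these data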;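 further: channel flux triggered by added potassium and thallium sulfate stimulus; B-score of peak minus minimum fluorescence over baseline after thallium stimulus; more negative B-score means stronger Kir2.1 block with less thallium influx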
# KCNK9 block: human KCNK9 channel inhibition; HEK293 KCNK9, FluxOR thallium flux fluorescence; stronger effect = lower value; B-score at 10 µM; Q9NPC2; 1.2% of 310,000 active;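 active means ratio B-score over 3 SD below the library mean, with starting fluorescence within 5 SD of its mean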;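 further: negative B-score means less thallium flux so channel inhibition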
# KCNQ1 inh: blocks the human KCNQ1 potassium channel; 1.3% of 310,000 active; P51787; CHO-K1 KCNQ1, FluxOR thallium flux fluorescence; stronger effect = higher value; B-score at 10 µM;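 active means compounds whose thallium flux B-score, printed positive for inhibition, exceeds three library SD while starting fluorescence stays within three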;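 further: channel opened by potassium depolarization with thallium stimulus after 20 min compound exposure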
# KCNK3 block: human KCNK3 channel inhibition, primary screen | O14649 | CHO-KCNK3 thallium flux, FluxOR fluorescence; stronger effect = lower value | B-score at 10 µM | 0.84% of 340,000 active | AID 602410;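 active means B-score under library mean minus 4 SD, starting fluorescence ratio at most library mean plus 5 SD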;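 further: more negative B-score means stronger inhibition of thallium flux through KCNK3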
# hERG protect: compounds protecting human hERG from proarrhythmic drug block; 0.51% of 310,000 active; CHO-hERG, FluxOR thallium flux, dofetilide IC70 present; activation (rescue from dofetilide block), less the hit threshold, % at 10 µM; AID 1511;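 active means activation above the mean of controls blocked by dofetilide plus 5 SD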;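 further: thallium influx through hERG after potassium depolarization seen as dye fluorescence rise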
# Target sequence (Q12809 whole entry, looked up): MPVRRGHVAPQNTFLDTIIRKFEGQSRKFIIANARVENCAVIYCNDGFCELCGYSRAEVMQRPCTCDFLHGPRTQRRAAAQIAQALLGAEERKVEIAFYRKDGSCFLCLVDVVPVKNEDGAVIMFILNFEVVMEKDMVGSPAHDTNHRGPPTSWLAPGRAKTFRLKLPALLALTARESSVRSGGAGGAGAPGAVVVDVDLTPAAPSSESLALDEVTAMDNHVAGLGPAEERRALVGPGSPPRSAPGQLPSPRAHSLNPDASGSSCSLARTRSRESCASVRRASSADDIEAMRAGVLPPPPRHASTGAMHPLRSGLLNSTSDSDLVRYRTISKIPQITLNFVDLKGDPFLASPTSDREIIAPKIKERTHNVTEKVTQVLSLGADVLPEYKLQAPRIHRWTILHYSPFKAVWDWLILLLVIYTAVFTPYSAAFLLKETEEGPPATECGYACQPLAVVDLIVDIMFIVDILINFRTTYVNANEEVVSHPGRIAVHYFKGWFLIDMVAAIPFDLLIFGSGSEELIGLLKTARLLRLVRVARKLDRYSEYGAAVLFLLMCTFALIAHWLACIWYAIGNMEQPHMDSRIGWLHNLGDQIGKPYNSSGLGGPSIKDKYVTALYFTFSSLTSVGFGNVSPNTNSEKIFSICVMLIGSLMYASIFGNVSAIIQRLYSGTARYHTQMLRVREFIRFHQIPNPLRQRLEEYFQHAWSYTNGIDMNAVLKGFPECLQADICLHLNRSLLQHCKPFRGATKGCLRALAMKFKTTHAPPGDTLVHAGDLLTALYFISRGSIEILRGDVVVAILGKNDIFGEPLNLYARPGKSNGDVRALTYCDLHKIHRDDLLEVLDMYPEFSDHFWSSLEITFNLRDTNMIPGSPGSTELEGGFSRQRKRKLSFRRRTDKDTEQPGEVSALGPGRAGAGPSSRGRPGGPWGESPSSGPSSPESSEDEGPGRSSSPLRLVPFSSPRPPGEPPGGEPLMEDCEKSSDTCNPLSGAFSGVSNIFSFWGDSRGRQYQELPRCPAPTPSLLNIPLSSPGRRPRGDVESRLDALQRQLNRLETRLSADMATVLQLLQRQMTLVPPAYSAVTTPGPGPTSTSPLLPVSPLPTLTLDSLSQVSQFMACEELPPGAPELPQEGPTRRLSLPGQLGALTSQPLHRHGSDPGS
# KCNQ1 act: human KCNQ1 channel potentiation or activation; P51787; CHO-K1 KCNQ1, thallium flux FluxOR fluorescence; stronger effect = higher value; B-score at 10 µM; 0.35% of 310,000 active; AID 2648;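 active means fluorescence ratio B-score, a plate-corrected score, at least three library SD, with initial intensity B-score within 5 SD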
#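 Assay system: CHO-K1 cells stably expressing KCNQ1. Medium: assay buffer for compound exposure, DMSO matched across wells. Timing: 37 °C overnight plating, 90-min dark dye load, 20-min compound pretreatment. Signal: kinetic FluxOR fluorescence, 10 s baseline plus 110 s post-stimulus.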
# * hit, by the source's call; i = inactive; . = no result shown. Most compounds without a hit are left out; they make up all but 3.7% or so of the library.
SMILES,Kir21 inh,KCNK9 block,KCNQ1 inh,KCNK3 block,hERG protect,KCNQ1 act
COC(=O)C1=C(C)N(Cc2ccccc2)C(=NCc2ccc(OC)cc2)N[C@H]1c1cccc(F)c1,-9.6*,i,i,i,-18,i
CCOc1ccc(N2Nc3n[nH]c(N)c3N2)cc1,0.01,i,i,i,37*,i
COc1ccccc1NC(=O)NC1(C)CCS(=O)(=O)C1 (centres undefined),-0.81,i,i,i,-5,i
CN(C)CC(CCC(CN(C)C)C(O)(c1ccccc1)c1ccccc1)C(O)(c1ccccc1)c1ccccc1 (centres undefined),-5.6*,i,i,.,-7,i
CN(C1CCCCC1)S(=O)(=O)c1cccc2nsnc12,-5.1*,i,i,i,-4,i
CNS(=O)(=O)c1cn(CC(=O)NCc2ccc(N(C)C)cc2)cc1S(=O)(=O)NC,0.97,i,i,i,-3,i
CCn1c(CNC(=O)c2ccc3c(c2)OCO3)nnc1SCC(=O)Nc1cc(C)ccc1OC,-0.44,i,8*,i,-16,i
O=C(COc1ccc(Cl)cc1Br)Nc1ccccc1N1CCCC1,1.5,i,i,i,-12,i
O=C(NCCc1ccccc1)c1ccc(Cl)cc1[N+](=O)[O-],-0.04,i,i,i,-6,i
Cc1nn(-c2cc(N3CCCCCC3)ccc2[N+](=O)[O-])c(=O)c2ccccc12,1.5,i,i,i,-5,i
CCOC(=O)CN1C(c2ccc(O)cc2)Nc2ccc(Br)cc2C1c1ccccc1 (centres undefined),0.02,-7.5*,i,i,-7,i
COc1cc(/C=C/C(=O)Nc2cc(S(=O)(=O)N3CCOCC3)ccc2N2CCCC2)cc(OC)c1OC,0.2,i,i,i,-15,i
COc1ccc(CCNC(=O)CSc2ccsc2[N+](=O)[O-])cc1OC,-4.5*,i,i,i,-4,i
CCOC(=O)N1CCN(C(=O)c2ccc3c(=O)n(CCC4=CCCCC4)c(=S)[nH]c3c2)CC1,-0.08,i,i,i,-7,i
COc1ccc(CN(C(=O)CSc2nnc(-c3ccc(F)cc3)o2)c2ccc(F)cc2)cc1,-0.04,i,i,i,-12,i
Cc1ccc(NC(=O)c2ncc(Cl)c(Cl)c2Cl)cc1C,0.48,i,i,i,-7,i
CCCN(CC1CC1)C(=S)Nc1ccccc1F,-0.05,i,i,i,11*,i
CCN(CC)c1ccc2c(-c3ccc(S(=O)(=O)O)cc3S(=O)(=O)[O-])c3ccc(=[N+](CC)CC)cc-3oc2c1,-18,i,25*,i,-41,i
CC(C)(C)OC(=O)CC1(C#N)c2ccccc2C(Br)=CN1C(=O)c1ccccc1 (centres undefined),-0.03,-7.4*,i,i,-9,i
CCOc1ccc2nc(NS(=O)(=O)Cc3ccccc3)sc2c1,-0.74,i,i,i,-7,i
O=C(Cc1cccs1)NCc1ccc(Cl)cc1Cl,1,i,i,i,-3,i
CC(C)(C)C(=O)NCCCc1nc2ccccc2n1CCCOc1ccc(Cl)cc1,-2.5,-7.3*,i,i,-10,i
COc1cccc(CN(C)C(=O)c2sccc2-c2ccccc2)c1OC,-3.6,i,i,i,-9,i
CC(C)OCCCN1CN(S(=O)(=O)c2cccs2)c2nc3ccccc3nc21,-0.4,i,i,.,-4,i
CCOC(=O)c1c(NC(=O)c2ccc(C)cc2)sc2c1CC(C)(C)OC2,0.97,i,8*,i,-7,i
SMILES,Kir21 inh,KCNK9 block,KCNQ1 inh,KCNK3 block,hERG protect,KCNQ1 act
CC(C)OCCCn1c(=NC(=O)c2ccncc2)c(C#N)cc2c(=O)n3ccccc3nc21,-0.29,i,i,i,-21,i
Cc1c(Cl)cccc1NC(=S)N1CCCN(Cc2ccccc2F)C1,-1.4,i,i,i,-16,i
Cc1cc(N/N=C/c2cccc(Cl)c2)nc(-n2nc(C)cc2C)n1,-1.1,-8*,i,i,-9,i
CCOc1ccccc1OCCN1CCCC1,-1.3,i,i,i,-1,i
Cc1oc(-c2cccc(Cl)c2)nc1CN1CCC(C(=O)NCc2ccco2)CC1,0.09,i,i,i,-15,i
COc1ccccc1NC(=O)c1ccc(NC(=O)COC(=O)C2CC2C)cc1 (centres undefined),-0.52,i,i,i,-5,i
O=C(OCc1ccccc1)N1CCc2ccccc21,-0.83,i,i,i,-6,i
CCCNC(=S)Nc1cccc(C(F)(F)F)c1,0.94,i,i,i,-8,i
CCOC(=O)C1=C(C)NC(SC)=C(C#N)C1CC(C)C (centres undefined),-7.1*,i,i,i,-8,i
CCc1ccc(/C=C/C(=O)C2C(=O)c3ccccc3C2=O)cc1,-1.1,i,i,i,28*,28*
Cc1ccc(C2C(/C=C3/SC(=S)NC3=O)=C(c3cccs3)Oc3ccccc32)cc1 (centres undefined),0.44,i,i,i,-7,8*
CN(c1ccc(C(=O)N2CCN(Cc3ccccc3)CC2)cc1)S(=O)(=O)c1ccc(Cl)cc1,-1.9,i,i,i,-7,i
Cc1cc(C)n(/N=C/c2cc(Cl)cc(Cl)c2O)c(=O)c1,-0.69,i,i,i,-1,15*
COc1cccc(-c2cc(C(=O)Nc3ccc([N+](=O)[O-])cn3)c3ccccc3n2)c1,-0.16,-7.8*,i,i,-19,i
N#CC(c1ccccc1)N(CCCCl)C(=O)c1ccccc1 (centres undefined),-4.6*,i,i,i,-7,i
Cc1onc(-c2c(F)cccc2Cl)c1C(=O)ONC(=O)c1ccccc1,-1.2,i,i,i,-7,i
C=CCNCCCOc1ccc(Cl)cc1C(C)(C)C,-14*,i,i,i,-20,i
CC(=O)c1c(C)[nH]c(C(=O)OCC(=O)N(Cc2ccccc2)C(C)(C)C)c1C,.,.,.,i,.,.
C/C(Cl)=C\Cn1c(O)c(N=NC(N)=S)c2ccccc21,0.9,i,i,i,15*,i
CSc1ccc(-c2sc(Nc3ccccc3)n[n+]2-c2ccc(F)cc2)cc1,-0.92,i,i,i,-27,i
C/C(=N\NC(=O)c1cccc(Br)c1)c1ccc(Br)cc1,-0.9,i,i,i,-10,i
O=[N+]([O-])c1cccc(/C=N/Nc2cc(Cl)nc(-c3ccccc3)n2)c1,0.28,i,12*,-10*,-9,i
Cc1ccc(C[n+]2cccc(-c3ccccc3)c2)c(C)c1,-4.3*,i,i,i,-13,i
